Assay results as given in ChEMBL document CHEMBL2331522, “Dibenzocyclooctadiene lignans and norlignans from fruits of Schisandra wilsoniana” (J Nat Prod, 2013).
In brackets after ≈: the same amount, converted by molar mass.

Legend:
[1] = Therapeutic index, ratio of CC50 for human C8166 cells to EC50 for HIV1; type: cell-based; settings: read-out: Ratio CC50/EC50
[2] = Cytotoxicity against human C8166 cells by MTT assay; type: cell-based
[3] = test system: Human immunodeficiency virus 1; assay: Antiviral activity against HIV1 assessed as reduction in virus-induced cytopathogenicity; type: functional, organism-based
How it was run: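 Test compounds were added to C8166 cells infected with HIV-1 and scored for protection from virus-induced cytopathic effect. The concentration giving 50% protection is reported as EC50.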

Structure (SMILES) | selectivity ratio [1] | CC50 [2] [µg/mL] | EC50 [3] [µg/mL]
COc1cc2c(c(OC)c1O)-c1c(cc(OC)c(OC)c1OC)C[C@H](C)[C@H](C)[C@H]2O [MARLIGNAN M] | 9.39 | 32.1 (≈ 76.7 µM) | 3.42 (≈ 8.17 µM)
COc1cc2c(c(O)c1OC)-c1c(cc(OC)c(OC)c1O)[C@H](O)[C@@H](C)[C@@H](C)C2 [MARLIGNAN N] | 7.67 | 47.4 (≈ 117 µM) | 6.18 (≈ 15.3 µM)
COc1c(O)cc2c(c1OC)-c1c(cc3c(c1OC)OCO3)C[C@H](C)[C@H](C)[C@H]2O [MARLIGNAN O] | 12.1 | 70.6 (≈ 175 µM) | 5.84 (≈ 14.5 µM)
COc1c2c(cc3c1-c1c(cc4c(c1O)OCO4)C[C@H](C)[C@H](C)[C@H]3OC)OCO2 [MARLIGNAN P] | 23.5 | 74.6 (≈ 186 µM) | 3.18 (≈ 7.94 µM)
COc1c2c(cc3c1-c1c(cc4c(c1O)OCO4)[C@H](OC)[C@@H](C)[C@@H](C)C3)OCO2 [MARLIGNAN Q] | 5.33 | 22.5 (≈ 56.2 µM) | 4.22 (≈ 10.5 µM)
COc1cc2c(c(O)c1OC)-c1c(cc3c(c1OC)OCO3)[C@H](OC)[C@@H](C)[C@@H](C)C2 [MARLIGNAN R] | 9.48 | 36.7 (≈ 88.1 µM) | 3.87 (≈ 9.29 µM)
COc1cc2c(c(OC)c1OC)-c1c(cc3c(c1O)OCO3)[C@H](OC)[C@@H](C)[C@@H](C)C2 [MARLIGNAN S] | 10.3 | 42.8 (≈ 103 µM) | 4.14 (≈ 9.94 µM)
COc1ccc(C(c2ccc(OC)c(O)c2)[C@H](C(=O)O)C(CO)CO)cc1O [MARLPHENOL E] | 21.2 | 73.5 (≈ 187 µM) | 3.47 (≈ 8.84 µM)
COc1ccc([C@@H](c2ccc3c(c2)OCO3)[C@H](C(=O)O)C(CO)CO)cc1O [MARLPHENOL F] | 27.6 | 82.1 (≈ 210 µM) | 2.97 (≈ 7.61 µM)
COc1cc(C(O)C(C(=O)O)C(CO)CO)ccc1O (stereo unspecified) [MARPHENOL C] | 26.9 | 84.5 (≈ 295 µM) | 3.14 (≈ 11 µM)
COc1cc(C(O)C(C(=O)O)C(CO)CO)cc(O)c1OC (stereo unspecified) [MARPHENOL D] | 29.1 | 93.8 (≈ 297 µM) | 3.22 (≈ 10.2 µM)
Cc1cn([C@H]2C[C@H](N=[N+]=[N-])[C@@H](CO)O2)c(=O)[nH]c1=O [ZIDOVUDINE] | > 46500 | > 200 | 0.0043 (≈ 0.0161 µM)
